Assay [1] concerns Calf thymus DNA. The experiment in a line: DNA binding affinity constant in calf-thymus DNA at pH 7.4. In kind it is nucleic-acid assay. The settings on record: Bos taurus. In a few lines:
(§1)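 Calf thymus DNA (4 µg/mL) at 25 °C, with drug at 10^-5 M, titrated with microliter portions of ethidium bromide (100 µg/mL stock in buffer). Fluorescence excitation was 546 nm and emission 590 nm. Apparent affinity constant (Kap) was derived from Scatchard plots of the competition.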

Assay [2] relates to Calf thymus DNA. Kind of assay: DNA binding affinity constant for calf-thymus DNA at pH 6. As to conditions: Bos taurus. In kind it is nucleic-acid assay. In a few lines:
as §1

A short description of assay [3]: Acid dissociation constant (pKa) measured by UV spectroscopy.
Assay [4] has as its system Calf thymus DNA. Kind of assay: DNA binding affinity constant for calf-thymus DNA at pH 5. The settings on record: Bos taurus. In kind it is nucleic-acid assay. In a few lines: as §1
Assay [5] has as its system L1210. Kind of assay: The compound was tested for optimum dose fraction of MTD against L1210 cells in […] mice. Type of assay: functional, Mus musculus. The gist of the method: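 L1210 leukaemia, 10^5 cells ip into DBA2 mice. Single ip dose of the acetate salt 24 h later, with 20–30 mice per group. Dose is expressed as a fraction of the MTD, where the MTD (highest dose causing no deaths) is taken as unity.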

In assay [6] the test system is L1210. Kind of assay: The compound was tested for maximum tolerated dose (MTD) against L1210 cells in […] mice. In kind it is functional, Mus musculus. In a few lines: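 Acute toxicity in mice by the usual procedure. MTD is the highest dose that can be given without any animal death.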
Assay [7] is filed under the species Mus musculus. Kind of assay: The mean survival time of treated animals (T) was compared to that of control animals(C) calculated as % T/C = (treated survival/control) x 100. Type of assay: functional. In a few lines: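 DBA2 mice, 20–30 per group, given 10^5 L1210 cells ip. 24 h later one ip injection of drug (acetate salt, water-soluble); controls get solvent alone. Deaths recorded daily and survivors past 45 days counted as cured. T/C = mean survival treated/control ×100, with significance by Student's t test.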

For the compound `COc1ccc2c(c1)c1c3ncccc3ccc1n2C`, the K app in assay [1] came out at 23000 M⁻¹; in assay [2], 37000 M⁻¹; in assay [4], 157000 M⁻¹. In addition, the pKa in assay [3] turned out to be 5.35.
Consider `COc1ccc2[nH]c3ccc4c[n+](C)ccc4c3c2c1.[I-]`, for which the K app in assay [1] turned out to be 200000 M⁻¹. Also, the OD in assay [5] was 0.5. This compound came in with an MTD in assay [6] of 50 mg/kg.
The matching figures for `COc1ccc2c(c1)c1c3c[n+](CCN4CCCCC4)ccc3ccc1n2C.[Cl-]`: 300000 M⁻¹, 0.5 and 10 mg/kg.
Turning to `COc1ccc2c(c1)c1c3ccncc3ccc1n2C`, the K app amounted to 123000 M⁻¹ in assay [1], 467000 M⁻¹ in assay [2] and 1.1e+06 M⁻¹ in assay [4]. The compound also registered a pKa in assay [3] of 6.6.
As to `COc1ccc2[nH]c3ccc4ncccc4c3c2c1`, the K app came to 16000 M⁻¹ in assay [1], 40000 M⁻¹ in assay [2] and 120000 M⁻¹ in assay [4]. Also, the pKa in assay [3] amounted to 5.6.
The matching figures for `Oc1ccc2[nH]c3ccc4cccnc4c3c2c1`: 16000 M⁻¹, 30000 M⁻¹, 115000 M⁻¹ and 5.35.
The like results for `Oc1ccc2[nH]c3ccc4cnccc4c3c2c1` were, in that order, 19000 M⁻¹, 82000 M⁻¹, 240000 M⁻¹ and 6.75.
With `COc1ccc2[nH]c3ccc4cc[n+](C)cc4c3c2c1.[I-]`, the K app in assay [1] worked out at 290000 M⁻¹. This compound also showed an OD in assay [5] of 0.5. In assay [6], this compound came in with a maximal tolerated dose (MTD) of 50 mg/kg.
With `Oc1ccc2[nH]c3ccc4ccncc4c3c2c1`, the K app in assay [1] turned out to be 42000 M⁻¹; in assay [2], 115000 M⁻¹; in assay [4], 300000 M⁻¹. Besides, the pKa in assay [3] came out at 6.4.
As for `COc1ccc2[nH]c3ccc4cnccc4c3c2c1`, the K app in assay [1] came to 77000 M⁻¹; in assay [2] it was 110000 M⁻¹; in assay [4], 150000 M⁻¹. In addition, the pKa in assay [3] is 6.4.
The matching figures for `COc1ccc2[nH]c3ccc4cccnc4c3c2c1`: 18000 M⁻¹, 32000 M⁻¹, 100000 M⁻¹ and 5.25.
As to `COc1ccc2[nH]c3ccc4ccncc4c3c2c1`, the figures for the K app in assay [1], in assay [2] and in assay [4] were 35000 M⁻¹, 44000 M⁻¹ and 170000 M⁻¹, respectively. In assay [3], this compound returned a pKa of 5.75.
For the compound `C[n+]1cccc2c3c(ccc21)[nH]c1ccccc13.[I-]`, the K app in assay [1] was 60000 M⁻¹. The OD in assay [5] was 0.5. In assay [6], this compound gave a maximum tolerated dose (MTD) of 50 mg/kg.
Regarding `COc1ccc2c(c1)c1c3cc[n+](C)cc3ccc1n2C.[I-]`, the K app in assay [1] was 310000 M⁻¹. Also, in assay [5], the OD came out at 0.5. Moreover, in assay [7], the T/C is 115%. Besides, the MTD in assay [6] stood at 150 mg/kg.
On to `COc1ccc2[nH]c3ccc4cc[n+](CCN5CCCCC5)cc4c3c2c1.[Cl-]`, for which the K app in assay [1] worked out at 120000 M⁻¹. This compound also gave an OD in assay [5] of 1. Also, the MTD in assay [6] stood at 10 mg/kg.
With `COc1ccc2c(c1)c1c3c[n+](C)ccc3ccc1n2C.[I-]`, the K app in assay [1] was determined as 695000 M⁻¹. Further, in assay [5], the OD was 0.7. For the same compound, the T/C in assay [7] is listed as 122%. Further, the MTD in assay [6] worked out at 25 mg/kg.
In assay [1], `COc1ccc2[nH]c3ccc4cc[n+](CCO)cc4c3c2c1.[I-]` gave a K app of 110000 M⁻¹. The compound further returned an OD in assay [5] of 0.5. In assay [7], the T/C is recorded as 116%. Also, the MTD in assay [6] was found to be 100 mg/kg.
Consider `COc1ccc2c(c1)c1c3cnccc3ccc1n2C`, for which the K app came out at 146000 M⁻¹ in assay [1], 250000 M⁻¹ in assay [2] and 530000 M⁻¹ in assay [4]. The compound further displayed a pKa in assay [3] of 5.9.
Compound `C[n+]1ccc2ccc3[nH]c4ccc(O)cc4c3c2c1.[I-]` returned a K app in assay [1] of 180000 M⁻¹. In assay [5], this compound had an OD of 1. The compound also came in with a maximal tolerated dose (MTD) in assay [6] of 25 mg/kg.
In assay [1], `C[n+]1ccc2c(ccc3[nH]c4ccc(O)cc4c32)c1.[I-]` registered a K app of 67000 M⁻¹. The OD in assay [5] is 0.5. This compound returned an MTD in assay [6] of 50 mg/kg.
